Data published in ChEMBL document CHEMBL3739398, “Inhibition of Invasion in Pancreatic Cancer Cells by Conjugate of EPA with β(3,3)-Pip-OH via PI3K/Akt/NF-kB Pathway” (ACS Med Chem Lett, 2015).
Calls of active or inactive are those of the source. No cut-off for these calls is given here.

Experiments:
[1] = Cytotoxicity against human PANC1 cells by MTT assay; type: functional, cell-based; conditions: PANC-1
[2] = Cytotoxicity against human PC3 cells by MTT assay; type: functional, cell-based; conditions: PC-3
[3] = Cytotoxicity against human HCT116 cells by MTT assay; type: functional, cell-based; conditions: HCT-116
PANC-1 [4] = assay: Inhibition of cell migration in human PANC1 cells at 2 and 4 microM after 48 hrs by wound healing assay; type: functional, cell-based
Outline: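 Scratch wound made in PANC-1 monolayer; cells treated with compound at 2.0 and 4.0 μM, DMSO vehicle control; wound area photographed at 20× magnification at 0 h and after incubation; statistics from three independent experiments.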

[5] = Downregulation of S6K expression in human PANC1 cells at 2 and 4 uM by western blot analysis; type: functional, cell-based; conditions: PANC-1
Outline: (§1)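 PANC-1 seeded in six-well plates and treated with indicated compound concentrations; whole-cell lysates probed for target proteins by Western blotting.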

PANC-1 [6] = assay: Inhibition of cell invasion in human PANC1 cells by 3D invasion assay in presence of neutralized collagen; type: functional, cell-based
Outline: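 PANC-1 mixed with neutralized collagen, spotted centrally in wells and solidified as a cell-collagen hemisphere; fresh medium with or without compound added; invasion beyond the original collagen boundary scored against DMSO-treated cells.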

[7] = Upregulation of E-cadherin expression in human PANC1 cells at 2 and 4 uM by western blot analysis; type: functional, cell-based; conditions: PANC-1; outline: as §1
PANC-1 [8] = assay: Inhibition of colony formation in human PANC1 cells at 2 and 4 uM for 5 days by crystal violet staining based microscopic analysis; type: functional, cell-based
Outline: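 PANC-1 seeded at 1 × 10^3 cells/well, treated with compound alongside DMSO for 5 days; crystal violet-stained colonies counted in random fields and imaged under inverted microscope (20×); three independent experiments.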

PANC-1 [9] = assay: Inhibition of PI3K-mediated mTOR phosphorylation in human PANC1 cells at 2 and 4 uM by western blot analysis; type: cell-based; outline: as §1
[10] = Downregulation of PI3K-p85 alpha expression in human PANC1 cells by western blot analysis; type: functional, cell-based; conditions: PANC-1; outline: as §1
[11] = Effect on total mTOR expression in human PANC1 cells at 2 and 4 uM by western blot analysis; type: cell-based; conditions: panc-1; outline: as §1
PANC-1 [12] = assay: Inhibition of cell invasion in human PANC1 cells at 2 and 4 uM for 24 hrs by matrigel invasion assay; type: functional, cell-based
Outline: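 Boyden chamber matrigel invasion: PANC-1 treated 24 h with compound (2.0 and 4.0 μM); invaded cells counted in five random fields per group under inverted microscope (20×); three independent experiments, p < 0.05.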

PANC-1 [13] = assay: Antimetastatic activity in human PANC1 cells at 2 and 4 uM after 24 hrs by fluorescent gelatin degradation assay; type: functional, cell-based
Outline: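 PANC-1 grown 24 h on coverslips coated with cross-linked FITC-conjugated gelatin in presence of compound; matrix degradation spots visualized by fluorescence and degraded area highlighted by image analysis.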

[14] = Downregulation of MMP-2 expression in human PANC1 cells at 2 and 4 uM by western blot analysis; type: functional, cell-based; conditions: PANC-1; outline: as §1
[15] = Downregulation of MMP-9 expression in human PANC1 cells at 2 and 4 uM by western blot analysis; type: functional, cell-based; conditions: PANC-1; outline: as §1
PANC-1 [16] = assay: Inhibition of PI3K-mediated Akt phosphorylation at S473 residue in human PANC1 cells by western blot analysis; type: cell-based; outline: as §1
[17] = Downregulation of NF-kappaB expression in human PANC1 cells by western blot analysis; type: functional, cell-based; conditions: PANC-1; outline: as §1
[18] = Upregulation of TIMP1 expression in human PANC1 cells by western blot analysis; type: functional, cell-based; conditions: PANC-1; outline: as §1
[19] = Downregulation of PI3K-p110 alpha expression in human PANC1 cells by western blot analysis; type: functional, cell-based; conditions: PANC-1; outline: as §1

SMILES | IC50 [1] [µM] | IC50 [2] [µM] | IC50 [3] [µM] | also measured
CCC(/C=C/C(=O)NCC1(CC(=O)OC)CCCCC1)=C\c1ccc2c(c1)OCO2 | 10 | 45.2 | 47.6 | 
CCC(/C=C/C(=O)N1CCC[C@H]1C(=O)OC)=C\c1ccc2c(c1)OCO2 | 42.2 | 16 | 49.8 | 
CCC(/C=C/C(=O)N[C@@H](Cc1ccccc1)C(=O)OC)=C\c1ccc2c(c1)OCO2 | > 100 | 41.9 | 48.3 | 
CCC(/C=C/C(=O)O)=C\c1ccc2c(c1)OCO2 | > 100 | > 100 | > 100 | 
CCC(/C=C/C(=O)N[C@@H](C)C(=O)OC)=C\c1ccc2c(c1)OCO2 | 6.7 | 43.5 | 47.1 | 
CCC(/C=C/C(=O)NC1(CC(=O)OC)CCCCC1)=C\c1ccc2c(c1)OCO2 | > 100 | 20 | > 100 | 
CCCCC(=O)NC1(CC(=O)NNc2ccccc2)CCN(C(=O)/C=C/C(=C/c2ccc3c(c2)OCO3)CC)CC1 | 4 | 15 | > 100 | inhibition (PANC-1 [4]): Active; inhibition [5]: Active; inhibition (PANC-1 [6]): Dose-dependent effect; Activity [7]: Active; inhibition (PANC-1 [8]): Active; inhibition (PANC-1 [9]): Active; inhibition [10]: Dose-dependent effect; Activity [11]: Non-toxic; inhibition (PANC-1 [12]): Active; inhibition (PANC-1 [13]): Active; inhibition [14]: Active; inhibition [15]: Active; inhibition (PANC-1 [16]): Dose-dependent effect; inhibition [17]: Dose-dependent effect; Activity [18]: Dose-dependent effect; inhibition [19]: Dose-dependent effect
